Data from ChEMBL document CHEMBL3351538, “Complete stereochemistry and preliminary structure-activity relationship of rakicidin A, a hypoxia-selective cytotoxin from Micromonospora sp” (J Nat Prod, 2014).

How the values were obtained:
[1] = Cytotoxicity against human HCT8 cells under hypoxic condition […] by crystal violet method; assay type: functional, cell-based; settings: HCT-8
Procedure, shortened: (§1)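 HCT-8 or PANC-1 cells seeded at 2 × 10^4 per well in duplicate plates and preincubated 24 h to adhere. Serially diluted samples added, then cultures held 2 d either normoxic (5% CO2) or hypoxic (1% O2, modular chamber with oxygen indicator). Viability read by crystal violet staining under normoxic conditions.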

HCT-8 = experiment: Selectivity index, ratio of IC50 for human HCT8 cells under normoxic condition to IC50 for human HCT8 cells under hypoxic condition; assay type: functional
[2] = Cytotoxicity against human HCT8 cells under normoxic condition after 2 days by crystal violet method; settings: HCT-8, 2 d
[3] = Cytotoxicity against human PANC1 cells under normoxic condition after 2 days by crystal violet method; settings: PANC-1, 2 d
[4] = Cytotoxicity against human PANC1 cells under hypoxic condition […] by crystal violet method; assay type: functional, cell-based; settings: PANC-1; procedure, shortened: as §1
PANC-1 = experiment: Selectivity index, ratio of IC50 for human PANC1 cells under normoxic condition to IC50 for human PANC1 cells under hypoxic condition; assay type: functional

Row | Structure (SMILES) | IC50 [1] | Ratio IC50 (HCT-8) | IC50 [2] | IC50 [3] | IC50 [4] | Ratio IC50 (PANC-1)
1 | C=C1/C=C/C(=O)N(C)CC(=O)N[C@H]([C@@H](O)C(N)=O)C(=O)O[C@@H]([C@H](C)CCCCCCCCCCCC(C)C)[C@H](C)C(=O)N1 | 0.3 µM | 12.8 | 3.9 µM | 2.3 µM | 0.37 µM | 6.3
2 | C=C1/C=C/C(=O)N(C)CC(=O)NC(C(O)C(N)=O)C(=O)OC(C(C)CCCCCCCCCCCCC(C)C)C(C)C(=O)N1 (stereo not given) | 0.21 µM | 10 | 2.1 µM | 3.1 µM | 0.71 µM | 4.3
3 | C=C1/C=C/C(=O)N(C)CC(=O)N[C@H]([C@@H](O)C(N)=O)C(=O)O[C@@H]([C@H](C)CCCCCCCCCCCCCC(C)C)[C@H](C)C(=O)N1 | 1.8 µM | 5.2 | 9.4 µM | 17.9 µM | 4.7 µM | 3.8
4 | CC(C)CCCCCCCCCCC[C@@H](C)[C@@H]1OC(=O)[C@@H]([C@@H](O)C(N)=O)NC(=O)CN(C)C(=O)CCC(C)NC(=O)[C@H]1C (stereo not given in full) | 6.5 µM | 4.3 | 27.7 µM | 19.3 µM | 75.4 µM | 0.26
5 | CC(C)CCCCCCCCCCC[C@@H](C)[C@H](O)[C@H](C)C(=O)NC(C)CCC(=O)N(C)CC(=O)N[C@@H](C(=O)O)[C@@H](O)C(N)=O (stereo not given in full) | 63.4 µM | 0.54 | 33.9 µM | 27.4 µM | > 80 µM | –
6 | COc1cccc2c1C(=O)c1c(O)c3c(c(O)c1C2=O)C[C@@](O)(C(=O)CO)C[C@@H]3O[C@H]1C[C@H](N)[C@H](O)[C@H](C)O1 [DOXORUBICIN] | 19.6 µM | 0.12 | 2.4 µM | 1.1 µM | 5.4 µM | 0.21
